Results: ChEMBL document CHEMBL1140863, “Synthesis and evaluation of novel chloropyridazine derivatives as potent human rhinovirus (HRV) capsid-binding inhibitors” (Bioorg Med Chem, 2009)
In brackets after ≈: the same amount, converted by molar mass.

How the values were obtained:
rhinovirus A2 [1] = assay: Antiviral activity against HRV2 in human KB cells assessed as cytopathic effect by visual assay; type: functional, organism-based; conditions: Rhinovirus A
Method in brief: (§1)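 Cell-culture cytopathic-effect assays run in parallel on strains HRV-2 and HRV-14, each read both visually and by neutral red uptake. Antiviral EC50 and cytotoxic CC50 are expressed in µg/ml.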

[2] = Cytotoxicity against human KB cells by visual assay; type: cell-based; method in brief: as §1
[3] = Selectivity index, ratio of CC50 for human KB cells to EC50 for HRV2 by visual assay
Method in brief: (§2)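 Cell-culture cytopathic-effect (CPE) assays against HRV-2 and HRV-14. Antiviral EC50 and cytotoxic CC50 were each taken in µg/ml, with inhibition read either visually or by neutral red uptake. SI = CC50/EC50 for each read-out. Where viral CPE could not be told apart from drug cytotoxicity, this was flagged in a footnote.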

rhinovirus A2 [4] = assay: Antiviral activity against HRV2 in human KB cells assessed as cytopathic effect by neutral red uptake assay; type: functional, organism-based; conditions: Rhinovirus A; method in brief: as §1
[5] = Cytotoxicity against human KB cells by neutral red uptake assay; type: cell-based; method in brief: as §1
rhinovirus B14 [6] = assay: Antiviral activity against HRV14 in human KB cells assessed as cytopathic effect by visual assay; type: functional, organism-based; conditions: Rhinovirus B; method in brief: as §1
[7] = Selectivity index, ratio of CC50 for human KB cells to EC50 for HRV14 by visual assay; method in brief: as §2
rhinovirus B14 [8] = assay: Antiviral activity against HRV14 in human KB cells assessed as cytopathic effect by neutral red uptake assay; type: functional, organism-based; conditions: Rhinovirus B; method in brief: as §1
[9] = Selectivity index, ratio of CC50 for human KB cells to EC50 for HRV14 by neutral red uptake assay; method in brief: as §2
[10] = Selectivity index, ratio of CC50 for human KB cells to EC50 for HRV2 by neutral red uptake assay; method in brief: as §2

Compound | EC50 (rhinovirus A2 [1]) [µg/mL] | EC50 (rhinovirus B14 [6]) [µg/mL] | CC50 [2] [µg/mL] | Ratio CC50/EC50 [3] | EC50 (rhinovirus A2 [4]) [µg/mL] | CC50 [5] [µg/mL] | Ratio CC50/EC50 [7] | EC50 (rhinovirus B14 [8]) [µg/mL] | Ratio CC50/EC50 [9] | Ratio CC50/EC50 [10]
CCOC(=O)c1ccc(OCCC2CCN(c3ccnnc3Cl)CC2)nc1 | < 0.032 | < 0.032 | > 100 | >3125 | < 0.032 | > 100 | >3125 | < 0.032 | >3125 | >3125
COC(=O)c1ccc(OCCC2CCN(c3cc(Cl)nnc3Cl)CC2)cc1 | 0.31 (≈ 0.756 µM) | 7.1 (≈ 17.3 µM) | 30 (≈ 73.1 µM) | 97 | 0.1 (≈ 0.244 µM) | 4.7 (≈ 11.5 µM) | 8 | > 4.7 |  | 58
CCOC(=O)c1ccc(OCCC2CCN(c3ccc(C)nn3)CC2)cc1 [PIRODAVIR] | < 0.0032 | 0.081 (≈ 0.219 µM) | > 10 | >3125 | < 0.0032 | > 10 | >123 | 0.01 (≈ 0.0271 µM) | >1000 | >3125

The next lines start with results.

EC50 (rhinovirus A2 [1]) [µg/mL] | EC50 (rhinovirus B14 [6]) [µg/mL] | Compound | CC50 [2] [µg/mL] | Ratio CC50/EC50 [3] | EC50 (rhinovirus A2 [4]) [µg/mL] | CC50 [5] [µg/mL] | Ratio CC50/EC50 [7] | EC50 (rhinovirus B14 [8]) [µg/mL] | Ratio CC50/EC50 [9] | Ratio CC50/EC50 [10]
5.7 (≈ 13.9 µM) | 0.15 (≈ 0.366 µM) | CCCCc1ccc(OCCN2CCN(c3cc(Cl)nnc3Cl)CC2)cc1 | 10 (≈ 24.4 µM) | 1.8 | > 1.9 | 1.9 (≈ 4.64 µM) | 120 | 0.55 (≈ 1.34 µM) | 3.5 | 
> 100 | 12 (≈ 28.6 µM) | Clc1cc(N2CCN(CCOc3ccc(-n4cnnc4)cc3)CC2)c(Cl)nn1 | 35 (≈ 83.3 µM) |  | > 42 | 39 (≈ 92.8 µM) | 3 | 15 (≈ 35.7 µM) | 2.5 | 
> 56 | 43 (≈ 113 µM) | O=Cc1ccc(OCCN2CCN(c3cc(Cl)nnc3Cl)CC2)cc1 | 56 (≈ 147 µM) |  | 46 (≈ 121 µM) | 43 (≈ 113 µM) | >2 | > 43 |  | 1.1
> 35 | 0.036 (≈ 0.0906 µM) | CCOc1ccc(OCCN2CCN(c3cc(Cl)nnc3Cl)CC2)cc1 | 35 (≈ 88.1 µM) |  | > 12 | 12 (≈ 30.2 µM) | 972 | < 0.032 | >370 | 
